From the array DNA melting data of Ke et al. (doi:10.1101/2024.01.08.574731)

What was measured:
[1] = melting temperature; fluorescence melt of hairpins on a sequencing array, two-state fit, raised by 9.35 °C to match UV melts; conditions: sodium 0.088 M
How it was run: (§1)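 Hairpins were imaged by Cy3 fluorescence on a sequenced MiSeq flow cell with annealed Cy3 and quencher oligos, in 50 mM Na-HEPES pH 8.0, 25 mM NaCl, in 2.5 °C steps up to 60 °C. Bootstrapped two-state fits of normalised signals gave melting temperature and folding enthalpy. Four replicates were combined by inverse variance, and fitted temperatures were raised by 9.35 °C to match UV melts.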

[2] = folding enthalpy; higher = less favourable; fluorescence melt of hairpins on a sequencing array, two-state fit; conditions: sodium 0.088 M
How it was run: as §1

Sequence	Tm [1] [°C]	folding enthalpy [2] [kcal/mol]
GATCGGAAACCCGATC ((((((....))))))	53.9	-34.6
GTGTTAGGAAACCAACAC (((((.(....).)))))	40	-28.9
GAGGACGGAAACGTCTTC ((.((((....)))).))	47.3	-17.8
GTACCCCGAAAGGGTAC (((.(((....))))))	58.3	-28.3
GGCGTTGGAAACAGCGTC (.((.((....)).)).)	44.6	-21.9
GTTACGGGAAACCGCAAC (((.(((....))).)))	41.7	-26
GCCCATGGAAACACGGGC ((((.((....)).))))	49.4	-43
GTGAGCGAAAGCTAGCAC ((((((....)))..)))	40.4	-11.4
GGAGGACCGAAAGGTTCC (((..(((....))))))	42.9	-12.6
GATCGGGGTACCGATC ((((((....))))))	65.7	-34.5
GATCTCTAAAGAGATC ((((((....))))))	51.4	-33.4
GGCCCAGGAAACCGGACC ((.((.(....).)).))	33.5	-27.4
GATCTTGTAAAGATC ((((((...))))))	53.8	-43.5
GTGAGTGGAAACATTCAC ((((.((....)).))))	43.9	-33.9
GATCAACCGAAAGGTATC (((..(((....))))))	25.6	-12.1
GGGGAGCCGAAAGGCCCC (((..(((....))))))	61.9	-13.2
GCAAACTCGAAAGAGTGC (((..(((....))))))	43.8	-18
GCTATCGAAAGATAAGC ((((((....))).)))	45	-26.7
GATCTGGCCCCAGATC ((((((....))))))	52.9	-49.3
GAACACACGAAAGTGTTC (((..(((....))))))	46.2	-20.5
GGAGCCGAAAGGCCATCC ((((((....)))..)))	31.6	-8.68
GATCGTGTTTACGATC ((((((....))))))	57.5	-41.4
GTAATCCGAAAGGACTAC (((.(((....))).)))	37.9	-25.6

Sequence	Tm [1] [°C]	folding enthalpy [2] [kcal/mol]
GATCCTCGGAGGATC ((((((...))))))	51.6	-33.5
GACCACGAAAGTGAAGTC ((((((....)))..)))	40.2	-21.7
CAGCGGAAACGCTG (((((....)))))	69.3	-20.8
GGCGAATCGAAAGATGCC (((..(((....))))))	46.1	-22.5
GGTTCGGAAACGAACC ((((((....))))))	67.3	-33.2
GTTCGCGAAAGCGTAAC ((((((....))).)))	48	-13.8
GTGCGCCGAAAGGCACAC (((.(((....))).)))	63.7	-29
GCGGCCTCCGC ((((...))))	61.8	-17.7
GATACCGAAAGGTGAATC ((((((....)))..)))	27.2	-12.6
GTCCTCGCGAAAGCGGAC (((..(((....))))))	43.7	-12.7
GAGATACGAAAGTACTC (((.(((....))))))	36.7	-19.9
GAAATACGAAAGTAATTC (((.(((....))).)))	32.9	-15
GCCGAGCGAAAGCTGCGC ((..(((....)))..))	56.4	-17.8
GACCAGGGAAACCCGGTC ((((.((....)).))))	50.1	-37.7
GATGTCGGAAACGGCATC ((((.((....)).))))	54.4	-46.5
GAACCAGGAAACTGGTTC (((((((....)))))))	62	-45.1
GATCCTGTCTAGGATC ((((((....))))))	56	-39.4
GATCAGCTCGCTGATC ((((((....))))))	62.9	-57.4
GACCGAGGAAACTCGACC (..((((....))))..)	26.6	-14.3
GCACTGGAAACAGTGC ((((((....))))))	65.2	-38.3
GATCAATCCATTGATC ((((((....))))))	49.7	-42.6
GGGCTAGGAAACTGGCTC (.((.((....)).)).)	40.9	-20.4
GTCCTAGGAAACTAGGGC (.(((((....))))).)	49.4	-32.9

Sequence	Tm [1] [°C]	folding enthalpy [2] [kcal/mol]
CGTTCGGAAACGAGCACG ((((((....)))..)))	30.7	-13.2
GGGCACACGAAAGTGCCC (((..(((....))))))	67.3	-30.4
GATCCTGAGGAGGATC ((((((....))))))	49.2	-34
GCGTGGCGAAAGCCTTGC ((..(((....)))..))	48	-16.4
GTTTGGGGAAACCCAAGC (.(((((....))))).)	43.5	-21.9
GTAATTGAAAAATTAC ((((((....))))))	40.3	-26.2
GTGAACCGAAAGGTCCAC (((.(((....))).)))	49.8	-24.6
GGGTGCGAAAGCAGACCC ((((((....)))..)))	54.7	-20.4
GGTCTCACGAAAGTGACC (((..(((....))))))	37.9	-14.5
GGTCGCGAAAGCGCACC ((((((....))).)))	60.3	-20.8
GTGGCCTCGAAAGAGCAC (((..(((....))))))	37.4	-14.7
GAGTAGGAAACTACTC ((((((....))))))	51.1	-30.1
GTAGACGAAAGTCTGTAC ((((((....)))..)))	36.8	-11.6
GCCGCACCGAAAGGTGGC (((..(((....))))))	53.5	-8.56
GATCGAGCGTTCGATC ((((((....))))))	52.1	-45.4
GTCGCACGAAAGTGGAC (((.(((....))))))	49.9	-18.8
GTGTATCGAAAGATTCAC (((.(((....))).)))	44.7	-36.9
GGCAACGAAAGTTCCGCC ((((((....)))..)))	48.4	-21.4
GGTAGCGGAAACACTACC (((((.(....).)))))	44.8	-30.9
GCTAGTGGAAACACCAGC (((.(((....))).)))	39.2	-23.6
GAATCGCGAAAGCGTTC (((.(((....))))))	42	-12.3
GTGTCTCGAAAGAGCAC (((.(((....))))))	52.2	-33.4
GTAGCCGAAAGGCTTTAC ((((((....)))..)))	27.3	-7
